Columns and labels:
HCT-116 = assay: Cytotoxicity against human HCT116 cells after 72 hrs using resazurin dye by microtiter plate fluorimeter analysis; type: functional; conditions: HCT-116, 72 h
[1] = Cytotoxicity against human H1299 cells after 72 hrs using resazurin dye by microtiter plate fluorimeter analysis; type: functional; conditions: NCI-H1299, 72 h
MDA-MB-231 = assay: Cytotoxicity against human MDA-MB-231 cells after 72 hrs using resazurin dye by microtiter plate fluorimeter analysis; type: functional; conditions: MDA-MB-231, 72 h
K562 = assay: Cytotoxicity against human K562 cells after 72 hrs using resazurin dye by microtiter plate fluorimeter analysis; type: functional; conditions: K562, 72 h
[2] = Inhibition of sheep brain tubulin polymerization using DAPI by fluorescence assay; parameters: species or system Ovis aries
Procedure, shortened: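 Tubulin purified by two assembly–disassembly cycles, in 0.1 M MES, 0.5 mM MgCl2, 1 mM EGTA, 1 mM GTP, pH 6.6 (about 2-3 mg/mL). Assembly followed by DAPI fluorescence at 37°C.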

C=C(c1ccc(OC)c(O)c1)c1cc(OC)c(OC)c(OC)c1
GI50 (HCT-116): 3 nM | GI50 [1]: 3 nM | GI50 (MDA-MB-231): 4 nM | GI50 (K562): 5 nM | IC50 [2]: 2200 nM

COc1ccc(/C=C\c2cc(OC)c(OC)c(OC)c2)cc1O [COMBRETASTATIN A4]
GI50 (HCT-116): 2 nM | GI50 [1]: 5 nM | GI50 (MDA-MB-231): 3 nM | GI50 (K562): 4 nM

Reference: ChEMBL document CHEMBL2021895 (Eur J Med Chem, 2012)
